Experiments:
Mus musculus [1] = assay: Anticonvulsant activity after intraperitoneal injection into mice by using MES screen test after 0.5 hr; assay type: functional
Mus musculus [2] = assay: Anticonvulsant activity after intraperitoneal injection into mice measured in a maximal electroshock scree (MES) screen; assay type: functional
Mus musculus [3] = assay: Anticonvulsant activity after intraperitoneal injection into mice by using scPTZ screen after 0.5 hr; assay type: functional
Mus musculus [4] = assay: Anticonvulsant activity after intraperitoneal injection into mice by using scPTZ screen test after 4 hr; assay type: functional
Mus musculus [5] = assay: Toxicity after intraperitoneal injection into mice by using toxicity screen test after 0.5 hr; assay type: organism-based; conditions: in vivo, ip
Procedure, shortened: (§1)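 Mice injected intraperitoneally at 30, 100 and 300 mg/kg and examined 0.5 and 4 h afterwards. Each entry is the minimum dose giving activity (MES protection, scPTZ protection, or rotorod failure for neurotoxicity) in half or more of the mice. Activity is called absent if nothing occurs at 300 mg/kg.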

Mus musculus [6] = assay: Compound was tested for toxicity after intraperitoneal injection into mice by using toxicity screen test after 4 hr; assay type: organism-based; conditions: in vivo, ip; procedure, shortened: as §1
Rattus norvegicus [7] = assay: Compound was tested for anticonvulsant activity after Oral Administration into Rats by using MES screen test after 0.25h,dose 12.5 mg/kg; No activity was demonstarted; assay type: functional, organism-based; design: dose 12.5 mg/kg
Procedure, shortened: (§2)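 Rats received the compound orally. […] Rats were tested in the MES screen at 0.25, 0.5, 1, 2 and 4 h. Each value is the number of rats protected out of 4. The test followed NINDS procedures.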

Rattus norvegicus [8] = assay: Compound was tested for anticonvulsant activity after Oral Administration into Rats by using MES screen test after 4h,dose 12.5 mg/kg; number of rats out of four which were protected; assay type: functional; procedure, shortened: as §2
Rattus norvegicus [9] = assay: Anticonvulsant activity after oral administration into rats; assay type: functional; design: concentration or dose not given beside the values
Rattus norvegicus [10] = assay: Compound was tested for anticonvulsant activity after Oral Administration into Rats by using MES screen test after 1h,dose 12.5 mg/kg; number of rats out of four which were protected; assay type: functional; procedure, shortened: as §2
Rattus norvegicus [11] = assay: Compound was tested for anticonvulsant activity after Oral Administration into rat by using MES screen test after 2 hr; assay type: functional
Procedure, shortened: (§3)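 Rats dosed orally, typically at 50 mg/kg first, then mostly 12.5 mg/kg (some compounds at 30 mg/kg), and tested by maximal electroshock. Four rats per compound, scored at 0.25, 0.5, 1, 2 and 4 h as the number of rats protected out of 4.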

[12] = Compound was tested for toxicity after oral administration in rat by using neurotoxicity screen test after 0.25-24 hr; assay type: organism-based; conditions: in vivo
Procedure, shortened: (§4)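 Rat neurotoxicity after oral dosing, observed at 0.25, 0.5, 1, 2, 4, 6, 8 and 24 h (8 h omitted for one compound).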

[13] = Protection index = TD50/ED50 (MES); assay type: ADME, organism-based; conditions: rat, in vivo; read-out: PI
Rattus norvegicus [14] = assay: Compound was tested for anticonvulsant activity after Oral Administration into Rats by using MES screen test after 2h,dose 12.5 mg/kg; number of rats out of four which were protected; assay type: functional; procedure, shortened: as §2
[15] = Compound was tested for […] after intraperitoneal injection into mice by using neurotoxicity screen test after 2 hr; assay type: organism-based; conditions: mouse, in vivo, ip
Procedure, shortened: (§5)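 Quantitative intraperitoneal mouse testing in the MES, scPTZ or rotorod neurotoxicity screens at the peak time given for each compound (0.25–2 h). ED50 or TD50 reported in mg/kg with 95% CI and slope (SE).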

Rattus norvegicus [16] = assay: Compound was tested for anticonvulsant activity after Oral Administration into rat by using MES screen test after 4 hr; assay type: functional; procedure, shortened: as §3
[17] = Compound was tested for toxicity after oral administration in rat by using neurotoxicity screen test after 2 hr; assay type: organism-based; conditions: in vivo; procedure, shortened: as §4
Mus musculus [18] = assay: Compound was tested for anticonvulsant activity after intraperitoneal injection into mice by using MES screen test after 1 hr; assay type: functional; conditions: ip; procedure, shortened: as §5
[19] = Compound was tested for toxicity after intraperitoneal injection into mice by using neurotoxicity screen test after 4 hr; assay type: organism-based; conditions: mouse, in vivo, ip; procedure, shortened: as §1
[20] = Protection index = TD50/ED50; assay type: ADME; conditions: read-out: PI
Mus musculus [21] = assay: Compound was tested for anticonvulsant activity after intraperitoneal injection into mice by using scPTZ screen test after 1 hr; assay type: functional; conditions: ip; procedure, shortened: as §5
Rattus norvegicus [22] = assay: Compound was tested for anticonvulsant activity after Oral Administration into Rats by using MES screen test after 4h,dose 50 mg/kg; number of rats out of four which were protected; assay type: functional; procedure, shortened: as §2
Rattus norvegicus [23] = assay: Compound was tested for anticonvulsant activity after Oral Administration into Rats by using MES screen test after 2h,dose 50 mg/kg; number of rats out of four which were protected; assay type: functional; procedure, shortened: as §2
Rattus norvegicus [24] = assay: Compound was tested for anticonvulsant activity after Oral Administration into Rats by using MES screen test after 0.25h,dose 50 mg/kg; No activity was demonstarted; assay type: functional, organism-based; design: dose 50 mg/kg; procedure, shortened: as §2
Rattus norvegicus [25] = assay: Compound was tested for anticonvulsant activity after Oral Administration into Rats by using MES screen test after 0.5h,dose 50 mg/kg; number of rats out of four which were protected.; assay type: functional; procedure, shortened: as §2
Rattus norvegicus [26] = assay: Compound was tested for anticonvulsant activity after Oral Administration into Rats by using MES screen test after 1h,dose 50 mg/kg; number of rats out of four which were protected; assay type: functional; procedure, shortened: as §2
Rattus norvegicus [27] = assay: Compound was tested for anticonvulsant activity after Oral Administration into Rats by using MES screen test after 4h,dose 30 mg/kg; number of rats out of four which were protected; assay type: functional; procedure, shortened: as §2
Rattus norvegicus [28] = assay: Compound was tested for anticonvulsant activity after Oral Administration into Rats by using MES screen test after 0.25h,dose 30 mg/kg; No activity was demonstarted; assay type: functional, organism-based; design: dose 30 mg/kg; procedure, shortened: as §2
Rattus norvegicus [29] = assay: Compound was tested for anticonvulsant activity after Oral Administration into Rats by using MES screen test after 2h,dose 30 mg/kg; number of rats out of four which were protected; assay type: functional; procedure, shortened: as §2
Rattus norvegicus [30] = assay: Compound was tested for anticonvulsant activity after Oral Administration into Rats by using MES screen test after 0.5h,dose 30 mg/kg; No activity was demonstarted; assay type: functional, organism-based; design: dose 30 mg/kg; procedure, shortened: as §2
Rattus norvegicus [31] = assay: Compound was tested for anticonvulsant activity after Oral Administration into Rats by using MES screen test after 1h,dose 30 mg/kg; number of rats out of four which were protected; assay type: functional; procedure, shortened: as §2
[32] = Partition coefficient (logP); assay type: physicochemical; conditions: octanol/water
Procedure, shortened: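 Partition between 1-octanol and buffer at pH 7.4, with solutions prepared in 1-octanol before buffer is added. Quantified by UV, using λmax and ε values measured in 1-octanol.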

Rattus norvegicus [33] = assay: Compound was tested for anticonvulsant activity after Oral Administration into Rats by using MES screen test after 4h,dose 12.50 mg/kg; number of rats out of four which were protected; assay type: functional; conditions: dose 12.5 mg/kg; procedure, shortened: as §2
Rattus norvegicus [34] = assay: Compound was tested for anticonvulsant activity after Oral Administration into Rats by using MES screen test after 0.5h,dose 12.5 mg/kg; No activity was demonstarted; assay type: functional, organism-based; design: dose 12.5 mg/kg; procedure, shortened: as §2
Rattus norvegicus [35] = assay: Compound was tested for anticonvulsant activity after Oral Administration into Rats by using MES screen test after 2h,dose 12.5 mg/kg; No activity was demonstarted; assay type: functional, organism-based; design: dose 12.5 mg/kg; procedure, shortened: as §2
[36] = Compound was tested for toxicity after intraperitoneal injection into mice by using neurotoxicity screen test after 2 hr; assay type: organism-based; conditions: mouse, in vivo, ip; procedure, shortened: as §5
Rattus norvegicus [37] = assay: Compound was tested for anticonvulsant activity after Oral Administration into Rats by using MES screen test after 0.25h,dose 50 mg/kg; number of rats out of four which were protected; assay type: functional; procedure, shortened: as §2
[38] = Protection index = TD50/ED50 (MES); conditions: mouse, in vivo; read-out: PI

Row | Structure (SMILES) | Dose (Mus musculus [1]) | Dose (Mus musculus [2]) | Dose (Mus musculus [3]) | Dose (Mus musculus [6]) | Activity (Rattus norvegicus [7]) | Activity (Rattus norvegicus [8]) | Activity (Rattus norvegicus [9]) | Activity (Rattus norvegicus [10]) | Activity (Rattus norvegicus [14]) | Activity (Rattus norvegicus [22]) | Activity (Rattus norvegicus [23]) | Activity (Rattus norvegicus [25]) | Activity (Rattus norvegicus [26]) | also measured
1 | Cc1ccccc1Oc1ccc(/C=N/NC(N)=O)cc1 | 30 mg/kg | 100 mg/kg | 100 mg/kg | 300 mg/kg | No activity | 4 | 4 | 3 | 4 |  |  |  |  | Dose (Mus musculus [4]): 100 mg/kg; Dose (Mus musculus [5]): 300 mg/kg; ED50 (Rattus norvegicus [11]): 5.65 mg/kg; TD50 [12]: > 500 mg/kg; selectivity ratio [13]: > 88
2 | NC(=O)N/N=C/c1ccc(Oc2c(F)cccc2F)cc1 | 30 mg/kg | 30 mg/kg | 300 mg/kg | 300 mg/kg | No activity | 4 | 2 |  | 4 |  |  |  |  | Dose (Mus musculus [4]): 300 mg/kg; Dose (Mus musculus [5]): 300 mg/kg; TD50 at 2 h [15]: 125 mg/kg; ED50 (Rattus norvegicus [16]): 5.53 mg/kg; TD50 at 2 h [17]: > 500 mg/kg
3 | CCCc1ccc(Oc2ccc(/C=N/NC(N)=O)cc2)cc1 | 100 mg/kg | 100 mg/kg | 300 mg/kg | 300 mg/kg | No activity | 2 | 1 | 2 | 4 |  |  |  |  | ED50 (Mus musculus [18]): 11 mg/kg; TD50 at 4 h [19]: 243 mg/kg; ED50 (Rattus norvegicus [11]): 2.63 mg/kg; TD50 [12]: > 500 mg/kg; selectivity ratio [20]: 3.05; ED50 (Mus musculus [21]): 79.6 mg/kg
4 | NC(=O)N/N=C/c1ccc(Oc2ccc(Cl)c(Cl)c2)cc1 | 300 mg/kg | 30 mg/kg |  | 300 mg/kg |  |  |  |  |  | 4 | 4 | 2 | 4 | Activity (Rattus norvegicus [24]): No activity
5 | NC(=O)N/N=C\c1ccccc1Oc1ccc(F)cc1 |  |  |  |  |  |  |  |  |  |  |  |  |  | Activity (Rattus norvegicus [27]): 1; Activity (Rattus norvegicus [28]): No activity; Activity (Rattus norvegicus [29]): 2; Activity (Rattus norvegicus [30]): No activity; Activity (Rattus norvegicus [31]): 1
6 | COc1ccc(Oc2ccc(/C=N/NC(N)=O)cc2)cc1 | 100 mg/kg | 100 mg/kg |  | 300 mg/kg |  |  |  |  |  | 4 | 4 | 4 | 4 | logP [32]: 1.29; Activity (Rattus norvegicus [24]): No activity
7 | Cc1cccc(Oc2ccc(/C=N/NC(N)=O)cc2)c1C |  | 100 mg/kg |  |  | No activity |  |  | 1 |  |  |  |  |  | Activity (Rattus norvegicus [33]): 1; Activity (Rattus norvegicus [34]): No activity; Activity (Rattus norvegicus [35]): No activity
8 | NC(=O)N/N=C/c1ccc(Sc2ccc(Cl)cc2)cc1 | 100 mg/kg | 30 mg/kg | 300 mg/kg | 100 mg/kg |  |  |  |  |  | 4 | 4 | 4 | 4 | ED50 (Mus musculus [18]): 16.2 mg/kg; TD50 at 2 h [36]: 53.2 mg/kg; Activity (Rattus norvegicus [37]): 1; ED50 (Mus musculus [21]): > 120 mg/kg; selectivity ratio [38]: 3.28

Reference: ChEMBL document CHEMBL1129428 (J Med Chem, 1996)
